Measurements from ChEMBL document CHEMBL1125228, “A 3-D model for 5-HT1A-receptor agonists based on stereoselective methyl-substituted and conformationally restricted analogues of 8-hydroxy-2-(dipropylamino)tetralin” (J Med Chem, 1991).
Several values for one entry are separate records, joined by “and”; a condition that tells them apart may be missing. Equal entries are not always repeated.

Columns and labels:
[1] = molecular target: T1, 5-hydroxytryptamine receptor 1A (Rattus norvegicus, UniProt P19327); experiment: Binding affinity at 5-hydroxytryptamine 1A receptor by the displacement of [3H]8-OH-DPAT in rat brain.; assay type: tissue-based
T1 sequence (P19327 whole entry): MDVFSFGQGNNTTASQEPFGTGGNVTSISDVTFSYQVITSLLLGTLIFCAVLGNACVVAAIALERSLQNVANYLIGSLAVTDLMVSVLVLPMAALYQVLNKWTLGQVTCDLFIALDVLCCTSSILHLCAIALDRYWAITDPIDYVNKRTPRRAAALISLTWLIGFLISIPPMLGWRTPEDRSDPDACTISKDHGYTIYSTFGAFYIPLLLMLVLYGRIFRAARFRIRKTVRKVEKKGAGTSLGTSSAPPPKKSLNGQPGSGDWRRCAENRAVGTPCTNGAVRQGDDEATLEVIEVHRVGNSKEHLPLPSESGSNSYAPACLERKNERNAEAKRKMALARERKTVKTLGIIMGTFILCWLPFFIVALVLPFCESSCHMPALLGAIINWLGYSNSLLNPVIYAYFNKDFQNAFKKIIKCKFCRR
How it was run: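 Rat brain membranes washed in 50 mM Tris-HCl pH 7.4, with a 37 °C 10 min incubation to remove endogenous 5-HT, used at 10 mg wet tissue/mL. Incubated 15 min at 37 °C with 1 nM [3H]-8-OH-DPAT, 3 mM CaCl2 and pargyline. Filtered and counted; 10 µM 5-HT defined nonspecific binding. IC50 from four-parameter logistic fit, converted to Ki by Cheng-Prusoff; mean ± SEM of N experiments.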

[2] = molecular target: Serotonin (5-HT) receptor (Rattus norvegicus) (UniProt P35563+P35365+P32305+P31388+Q9JJ16+P28564+P30994+Q62758+P08909+P14842+P30940+P35364+P19327+P28565); experiment: Dose corresponding to half-maximal decrease of 5-HTP formation in the limbic and striatal parts of rat brain; assay type: functional, tissue-based
Rattus norvegicus [3] = experiment: In vivo accumulation of 5-HTP in brain stem of rat brain at a dose of 53 umol/kg.; assay type: functional
How it was run: (§1)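 Hydrochlorides given sc in the neck (5 mL/kg) to rats, either untreated or reserpine-pretreated (5 mg/kg sc, 6 h before). Decarboxylase inhibitor NSD 1015 (100 mg/kg ip or 60 mg/kg sc) given 30 min later; rats decapitated after another 30 min. Striatum, limbic system, hemispheres and brain stem dissected on ice and homogenized in 0.1 M perchloric acid with α-methyl-DOPA internal standard. DOPA, DA, 5-HTP and 5-HT measured by ion-pair reversed-phase HPLC with electrochemical detection.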

Rattus norvegicus [4] = experiment: In vivo accumulation of 5-HT in limbic of rat brain at a dose of 53 umol/kg.; assay type: functional; how it was run: as §1
Rattus norvegicus [5] = experiment: In vivo accumulation of 5-HT in striatum of rat brain at a dose of 53 umol/kg.; assay type: functional; how it was run: as §1
Rattus norvegicus [6] = experiment: In vivo accumulation of DA in striatum of rat brain at a dose of 53 umol/kg.; assay type: functional; how it was run: as §1
Rattus norvegicus [7] = experiment: In vivo accumulation of DOPA in striatum of rat brain at a dose of 53 umol/kg.; assay type: functional
How it was run: (§2)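 Rats, reserpine-pretreated (5 mg/kg, i.e. 9 μmol/kg sc, 6 h before) or nonpretreated, given test hydrochloride sc in the neck (injection volume 5 mL/kg). Decarboxylase inhibitor NSD 1015 (100 mg/kg ip or 60 mg/kg sc) given 30 min later; decapitation after another 30 min. Brain dissected on ice into striatum, limbic system, hemispheres, brain stem. Homogenized in 0.1 M perchloric acid with α-methyl-DOPA internal standard; DOPA measured by ion-pair reversed-phase HPLC with electrochemical detection.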

Rattus norvegicus [8] = experiment: In vivo accumulation of 5-HTP in hemisphere of rat brain at a dose of 53 umol/kg.; assay type: functional; how it was run: as §1
Rattus norvegicus [9] = experiment: In vivo accumulation of 5-HTP in limbic of rat brain at a dose of 53 umol/kg.; assay type: functional; how it was run: as §1
Rattus norvegicus [10] = experiment: In vivo accumulation of DOPA in brain stem of rat brain at a dose of 53 umol/kg.; assay type: functional; how it was run: as §1
Rattus norvegicus [11] = experiment: In vivo accumulation of 5-HTP in striatum of rat brain at a dose of 53 umol/kg.; assay type: functional; how it was run: as §1
[12] = molecular target: T2, Dopamine receptor (Rattus norvegicus) (UniProt P25115+P19020+P30729+P18901+P61169); experiment: In vivo accumulation of DOPA in limbic of rat brain at a dose of 63 umol/kg.; assay type: functional, organism-based; how it was run: as §2
Rattus norvegicus [13] = experiment: In vivo accumulation of 5-HTP in hemisphere of rat brain at a dose of 63 umol/kg.; assay type: functional; how it was run: as §1
Rattus norvegicus [14] = experiment: In vivo accumulation of 5-HT in striatum of rat brain at a dose of 63 umol/kg.; assay type: functional; how it was run: as §1
Rattus norvegicus [15] = experiment: In vivo accumulation of DA in striatum of rat brain at a dose of 63 umol/kg.; assay type: functional; how it was run: as §1
Rattus norvegicus [16] = experiment: In vivo accumulation of DOPA in brain stem of rat brain at a dose of 63 umol/kg.; assay type: functional; how it was run: as §1
Rattus norvegicus [17] = experiment: In vivo accumulation of 5-HTP in brain stem of rat brain at a dose of 63 umol/kg.; assay type: functional; how it was run: as §1
Rattus norvegicus [18] = experiment: In vivo accumulation of 5-HTP in limbic of rat brain at a dose of 63 umol/kg.; assay type: functional; how it was run: as §1
Rattus norvegicus [19] = experiment: In vivo accumulation of DOPA in striatum of rat brain at a dose of 63 umol/kg.; assay type: functional; how it was run: as §2
Rattus norvegicus [20] = experiment: In vivo accumulation of 5-HTP in striatum of rat brain at a dose of 63 umol/kg.; assay type: functional; how it was run: as §1
Rattus norvegicus [21] = experiment: In vivo accumulation of DOPA in hemisphere of rat brain at a dose of 63 umol/kg.; assay type: functional; how it was run: as §2
Rattus norvegicus [22] = experiment: In vivo accumulation of 5-HT in limbic of rat brain at a dose of 63 umol/kg.; assay type: functional; how it was run: as §1
[23] = molecular target: T2, Dopamine receptor (Rattus norvegicus); experiment: In vivo accumulation of DOPA in limbic of rat brain at a dose of 53 umol/kg.; assay type: functional, organism-based; how it was run: as §2
[24] = molecular target: T2, Dopamine receptor (Rattus norvegicus); experiment: In vivo accumulation of DOPA in hemisphere of rat brain at a dose of 53 umol/kg.; assay type: functional, organism-based; how it was run: as §2

SMILES: CCCN1CCC[C@H]2Cc3cccc(O)c3C[C@@H]21 [listing 1 of 2 here]
- Ki [1]: > 10 µM

SMILES: CCCN(CCC)[C@H]1Cc2c(O)cccc2C[C@@H]1C [listing 1 of 2 here]
- ED50 [2]: 0.005 mg/kg

SMILES: CCCN1CCC[C@H]2Cc3cccc(O)c3C[C@H]21 [listing 1 of 3 here]
- Control (Rattus norvegicus [3]): 110.3%
- Control (Rattus norvegicus [4]): 102.9%
- Control (Rattus norvegicus [5]): 100%
- Control (Rattus norvegicus [6]): 81.3%
- Control (Rattus norvegicus [7]): 67.2%
- Control (Rattus norvegicus [8]): 103.9%
- Control (Rattus norvegicus [9]): 92.6%
- Control (Rattus norvegicus [10]): 126.9%
- Control (Rattus norvegicus [11]): 81%

SMILES: CCCN1CCC[C@@H]2Cc3cccc(O)c3C[C@@H]21 [listing 1 of 2 here]
- Control (Rattus norvegicus [3]): 87.6%
- Control (Rattus norvegicus [4]): 107.5%
- Control (Rattus norvegicus [5]): 118.7%
- Control (Rattus norvegicus [6]): 105.3%
- Control (Rattus norvegicus [7]): 68.3%
- Control (Rattus norvegicus [8]): 77.9%
- Control (Rattus norvegicus [9]): 80.6%
- Control (Rattus norvegicus [10]): 82.3%
- Control (Rattus norvegicus [11]): 76.1%

SMILES: CCCN(CCC)[C@H]1Cc2c(O)cccc2C[C@@H]1C [listing 2 of 2 here]
- Ki [1]: 0.0496 µM

SMILES: CCCN(CCC)[C@H]1CCc2cccc(O)c2[C@H]1C
- ED50 [2]: > 0.05 mg/kg
- Ki [1]: 2.92 µM

SMILES: CCCN(CCC)C1CCc2cccc(O)c2C1C (racemic)
- Ki [1]: 0.00284 µM

SMILES: CCCN(CCC)[C@@H]1CCc2cccc(O)c2[C@H]1C (racemic)
- ED50 [2]: > 0.05 mg/kg
- Ki [1]: 1.04 µM

SMILES: Oc1cccc2c1C[C@@H]1NCCC[C@@H]1C2
- Control [12]: 75.3% and 73.5%
- Control (Rattus norvegicus [13]): 59.7%
- Control (Rattus norvegicus [14]): 105%
- Control (Rattus norvegicus [15]): 92.6%
- Control (Rattus norvegicus [16]): 97.7%
- Control (Rattus norvegicus [17]): 101.7%
- Control (Rattus norvegicus [18]): 88.6%
- Control (Rattus norvegicus [19]): 88%
- Control (Rattus norvegicus [20]): 102.7%
- Control (Rattus norvegicus [21]): 70.4%
- Control (Rattus norvegicus [22]): 92.5%

SMILES: CCCN1CCC[C@H]2Cc3cccc(O)c3C[C@H]21 [listing 2 of 3 here]
- Control [23]: 76.9% and 83.2%
- Control [24]: 116%
- ED50 [2]: > 0.05 mg/kg

SMILES: CCCN(CCC)C1(C)CCc2cccc(O)c2C1 (racemic)
- ED50 [2]: > 0.05 mg/kg
- Ki [1]: 1.13 µM

SMILES: Oc1cccc2c1C[C@H]1NCCC[C@H]1C2
- Control [12]: 82.4% and 85.6%
- Control (Rattus norvegicus [13]): 101.4%
- Control (Rattus norvegicus [14]): 100.5%
- Control (Rattus norvegicus [15]): 92.4%
- Control (Rattus norvegicus [16]): 94.9%
- Control (Rattus norvegicus [17]): 106.8%
- Control (Rattus norvegicus [18]): 92%
- Control (Rattus norvegicus [19]): 84%
- Control (Rattus norvegicus [20]): 108.8%
- Control (Rattus norvegicus [21]): 64.2%
- Control (Rattus norvegicus [22]): 89.4%

SMILES: CCCN1CCC[C@@H]2Cc3cccc(O)c3C[C@@H]21 [listing 2 of 2 here]
- Ki [1]: > 10 µM

SMILES: CCCN1CCC[C@H]2Cc3cccc(O)c3C[C@@H]21 [listing 2 of 2 here]
- Control [23]: 91.4% and 87.5%
- Control [24]: 98.8%
- ED50 [2]: > 0.05 mg/kg

SMILES: Oc1cccc2c1C[C@@H]1NCCC[C@H]1C2
- Control [12]: 85.7% and 95.5%
- Control (Rattus norvegicus [13]): 107.8%
- Control (Rattus norvegicus [14]): 116%
- Control (Rattus norvegicus [15]): 97.4%
- Control (Rattus norvegicus [16]): 90.3%
- Control (Rattus norvegicus [17]): 115.8%
- Control (Rattus norvegicus [18]): 104.6%
- Control (Rattus norvegicus [19]): 85.3%
- Control (Rattus norvegicus [20]): 116.8%
- Control (Rattus norvegicus [21]): 85.2%
- Control (Rattus norvegicus [22]): 109.6%

SMILES: CCCN(CCC)[C@@H]1Cc2c(O)cccc2C[C@H]1C
- ED50 [2]: > 0.043 mg/kg
- Ki [1]: 1.39 µM

SMILES: CCCN(CCC)[C@H]1Cc2c(O)cccc2C[C@H]1C
- ED50 [2]: > 0.05 mg/kg

SMILES: CCCN1CCC[C@H]2Cc3cccc(O)c3C[C@H]21 [listing 3 of 3 here]
- Ki [1]: 0.151 µM
